Measurements taken from ChEMBL document CHEMBL1122048, “Adriamycin analogues. Preparation of 9,10-anhydrodaunorubicin, 9,10-anhydroadriamycin, and some related compounds” (1982).

Test system: CCRF-CEM
Test: In vitro growth inhibitory activity against CCRF-CEM (human lymphoblastic leukemic) cells.
Format: functional
Conditions: read-out: ID50 (the source's name)
How it was run: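 Human lymphoblastic leukemia CCRF-CEM cultures exposed to drug for 48 h. The value is the concentration inhibiting culture growth by 50% relative to untreated controls.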

Row | Compound | IC50 [µM]
1 | COc1cccc2c1C(=O)c1c(O)c3c(c(O)c1C2=O)C=C(C(C)=O)C[C@@H]3O | 10
2 | COc1cccc2c1C(=O)c1c(O)c3c(c(O)c1C2=O)C=C(C(C)=O)CC3 | > 10
3 | CCCCC(=O)OCC(=O)C1=Cc2c(O)c3c(c(O)c2[C@@H](OC2CC(NC(=O)C(F)(F)F)C(O)C(C)O2)C1)C(=O)c1c(OC)cccc1C3=O (stereo partly drawn) | 2.7
4 | COc1cccc2c1C(=O)c1c(O)c3c(c(O)c1C2=O)C[C@@](O)(C(=O)CO)C[C@@H]3O[C@H]1C[C@H](N)[C@H](O)[C@H](C)O1 [DOXORUBICIN] | 0.066
5 | CCCCC(=O)OCC(=O)[C@]1(O)Cc2c(O)c3c(c(O)c2[C@@H](OC2CC(NC(=O)C(F)(F)F)C(O)C(C)O2)C1)C(=O)c1c(OC)cccc1C3=O (stereo partly drawn) | 0.23
6 | COc1ccc(C(OCC(=O)C2=Cc3c(O)c4c(c(O)c3[C@@H](OC3CC(NC(=O)C(F)(F)F)C(O)C(C)O3)C2)C(=O)c2c(OC)cccc2C4=O)(c2ccccc2)c2ccccc2)cc1 (stereo partly drawn) | > 5

Next, values leading:

Row | IC50 [µM] | Compound
7 | 3.95 | COc1cccc2c1C(=O)c1c(O)c3c(c(O)c1C2=O)CC(C(C)=O)C[C@@H]3OC1CC(NC(=O)C(F)(F)F)C(O)C(C)O1 (stereo partly drawn)
8 | 4.71 | CCCCC(=O)OCC(=O)[C@@H]1Cc2c(O)c3c(c(O)c2[C@@H](OC2CC(NC(=O)C(F)(F)F)C(O)C(C)O2)C1)C(=O)c1c(OC)cccc1C3=O (stereo partly drawn)
9 | 2.31 | COc1cccc2c1C(=O)c1c(O)c3c(c(O)c1C2=O)C=C(C(=O)CO)C[C@@H]3OC1CC(N)C(O)C(C)O1 (stereo partly drawn)
10 | > 10 | COc1cccc2c1C(=O)c1c(O)c3c(c(O)c1C2=O)C[C@@H](C(C)=O)CC3
11 | 2.56 | COc1cccc2c1C(=O)c1c(O)c3c(c(O)c1C2=O)C=C(C(C)=O)C[C@@H]3OC1CC(NC(=O)C(F)(F)F)C(O)C(C)O1 (stereo partly drawn)
12 | > 5 | COc1ccc(C(OCC(=O)C2=Cc3c(O)c4c(c(O)c3[C@@H](OC3CC(N)C(O)C(C)O3)C2)C(=O)c2c(OC)cccc2C4=O)(c2ccccc2)c2ccccc2)cc1 (stereo partly drawn)
13 | 0.04 | COc1cccc2c1C(=O)c1c(O)c3c(c(O)c1C2=O)C[C@@](O)(C(C)=O)C[C@@H]3O[C@H]1C[C@H](N)[C@H](O)[C@H](C)O1 [DAUNORUBICIN]
